Experimental findings from ChEMBL document CHEMBL4311940, “Design, Synthesis, and Biological Evaluation of 4-Methyl Quinazoline Derivatives as Anticancer Agents Simultaneously Targeting Phosphoinositide 3-Kinases and Histone Deacetylases” (J Med Chem, 2019) are described below.

Activity calls are given as the source filed them. The rule behind the calls is not given here.

Data set [1] addresses Phosphatidylinositol 4,5-bisphosphate 3-kinase catalytic subunit alpha isoform (Homo sapiens, UniProt P42336). In words: Inhibition of recombinant human PI3Kalpha using PIP2 as substrate incubated for 1 hr by kinase-glo assay. (Kinase-Glo reads ATP consumption through a luciferase reaction.)
Data set [2] is filed under the species Homo sapiens. In words: Selectivity ratio, ratio of IC50 for recombinant human N-terminal FLAG-tagged mTOR (1362 to end amino acids) to IC50 for recombinant human PI3Kalpha.
The species named for data set [3] is Homo sapiens. In words: Inhibition of HDAC/PI3K in human HCT116 cells assessed as increase in cleaved PARP level at 0.02 to 0.5 uM after 16 hrs by Western blot analysis. It counts as cell-based. The method in brief: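 Immunoblot of HCT116 lysates (RIPA). 40 μg protein per lane on 10−12% SDS-PAGE, transferred to nitrocellulose, blocked 0.5 h in 5% milk/TBST. Primary antibodies 1:1000 overnight at 4 °C, secondary 1:1000 for 1 h, bands visualized by enhanced ECL.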

A short description of data set [4]: Terminal half life in ICR mouse at 30 mg/kg, po measured after 0.083 to 24 hrs by LC/MS/MS analysis. It counts as ADME, organism-based. The note with it: in vivo, read-out: beta t1/2 (converted). The method in brief: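 Male-unspecified ICR mice, 3 per group iv (3 mg/kg in 10% DMSO/saline) and 5 per group po (30 mg/kg in 0.5% cmc/0.3% Tween 80). Blood sampled 0.033 (iv) or 0.083 (po) to 24 h. Plasma extracted with acetonitrile, analysed by LC/MS/MS; noncompartmental analysis.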

In data set [5] the test system is HCT-116. Put plainly: Antitumor activity against human HCT116 cells xenografted in athymic nude BALB/c mouse assessed as tumor growth inhibition at 100 mpk, po measured 2 times every week relative to control. Format: functional. The note with it: HCT-116, po, read-out: TGI. The procedure, abridged: (§1)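 Female BALB/c-nu/nu mice, 6–8 weeks, given 2 × 10^6 HCT116 cells in 0.2 mL saline s.c. right flank; randomized at 100–200 mm3. Daily oral dosing in 0.5% cmc with Tween 80; vehicle controls.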

Data set [6] concerns HCT-116. Put plainly: Antitumor activity against human HCT116 cells xenografted in po dosed athymic nude BALB/c mouse assessed as tumor growth inhibition measured 2 times every week. It counts as functional, organism-based. The method in brief: as §1
(Xenograft models place foreign cells or tissue in a host animal.)

The next data set concerns HGC-27. In words: Antitumor activity against human HGC27 cells xenografted in athymic nude BALB/c mouse assessed as tumor growth inhibition at 30 mpk, ip measured 2 times every week. It counts as functional. To be noted: HGC-27, ip, read-out: TGI. The procedure, abridged:
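HGC-27 xenograft: 2 × 10^6 cells in 0.2 mL saline s.c. right flank of female BALB/c-nu/nu mice (6–8 weeks); randomized at 100–200 mm3. Oral dosing in 0.5% cmc with Tween 80, intraperitoneal in saline; vehicle given orally daily.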

Data set [7] can be described thus: Drug level in BALB/c mouse plasma xenografted with human HGC27 cells at 30 mg/kg, ip measured 0.5 hrs post last dose. Format: ADME, organism-based. The procedure, abridged:
(§2)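 HGC-27 xenografted nude mice dosed po (0.5% cmc/Tween 80) or ip (saline); at end of treatment, 0.5 h after final dose, plasma and tumor tissue collected and compound concentration measured (ng/mL plasma, ng/g tumor).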

Data set [8] is described as follows: Drug level in tumor of human HGC27 cells xenografted in BALB/c mouse at 100 mg/kg, po measured 0.5 hrs post last dose. Format: ADME, organism-based, Neoplasm. The note with it: read-out: Drug uptake. The method in brief:
as §2

Chain of Phosphatidylinositol 4,5-bisphosphate 3-kinase catalytic subunit alpha isoform (P42336 whole entry, canonical isoform): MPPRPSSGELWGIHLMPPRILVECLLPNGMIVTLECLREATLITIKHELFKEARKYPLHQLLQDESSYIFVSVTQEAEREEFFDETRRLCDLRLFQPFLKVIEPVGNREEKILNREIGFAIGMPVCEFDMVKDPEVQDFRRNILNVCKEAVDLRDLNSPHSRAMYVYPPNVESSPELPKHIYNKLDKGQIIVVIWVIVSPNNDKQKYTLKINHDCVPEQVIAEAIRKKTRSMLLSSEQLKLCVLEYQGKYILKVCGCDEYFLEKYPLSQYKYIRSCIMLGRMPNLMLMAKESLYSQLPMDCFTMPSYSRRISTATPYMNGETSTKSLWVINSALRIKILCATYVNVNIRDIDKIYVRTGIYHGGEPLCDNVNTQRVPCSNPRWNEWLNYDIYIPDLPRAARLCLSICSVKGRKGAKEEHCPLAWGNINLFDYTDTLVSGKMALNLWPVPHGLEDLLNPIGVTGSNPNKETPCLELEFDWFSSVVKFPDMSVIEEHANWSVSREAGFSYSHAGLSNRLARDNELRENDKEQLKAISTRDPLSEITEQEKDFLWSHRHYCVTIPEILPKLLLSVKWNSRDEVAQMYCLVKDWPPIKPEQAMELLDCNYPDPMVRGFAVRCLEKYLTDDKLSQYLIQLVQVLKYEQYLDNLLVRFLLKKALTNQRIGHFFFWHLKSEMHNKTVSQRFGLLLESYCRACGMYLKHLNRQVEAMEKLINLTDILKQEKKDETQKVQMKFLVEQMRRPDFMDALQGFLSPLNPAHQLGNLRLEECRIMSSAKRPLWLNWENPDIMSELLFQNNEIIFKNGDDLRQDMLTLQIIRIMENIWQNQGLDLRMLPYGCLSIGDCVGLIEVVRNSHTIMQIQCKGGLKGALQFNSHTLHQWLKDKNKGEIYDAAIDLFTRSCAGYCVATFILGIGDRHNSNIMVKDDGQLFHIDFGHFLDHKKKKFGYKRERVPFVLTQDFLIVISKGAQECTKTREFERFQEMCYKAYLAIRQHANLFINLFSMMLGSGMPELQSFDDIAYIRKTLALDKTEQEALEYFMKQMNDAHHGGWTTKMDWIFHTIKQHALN

What is called IC50 is the concentration that gives 50% inhibition. Take `COc1ccc(-c2cc(OCCN(C)c3ncc(C(=O)NO)cn3)c3ncnc(C)c3c2)cn1`: in data set [1], the IC50 was determined as 226 nM. Further, in the data set filed under Homo sapiens [2], the Ratio IC50 was more than 27. Moreover, the inhibition result in the data set listed under Homo sapiens [3] was “Active”.

For the compound `COc1ncc(-c2cc(OCCCCCCC(=O)NO)c3ncnc(C)c3c2)cc1F`, the half-life in [4] is 124 min. In addition, in the data set on HCT-116 [5], the inhibition in vivo at 100 mg/kg worked out at 18.3%. Moreover, the Activity result in the data set on HCT-116 [6] was “Dose-dependent effect”. Besides, the inhibition in vivo at 30 mg/kg in the data set on HGC-27 turned out to be 62.6%. In addition, the concentration at 0.5 h was found to be 577 ng/mL in [7] and 36.6 ng/g in [8].
